Nine molecules from ChEMBL document CHEMBL3045523, “The limonoids and their antitobacco mosaic virus (TMV) activities from Munronia unifoliolata Oliv” (J Agric Food Chem, 2012) can be followed below.

What is called inhibition is the drop in the measured response relative to a control, in per cent. Broadly, the IC50 is the concentration that inhibits the measured activity by half.

For test [1], the system named is Tobacco mosaic virus. Kind of test: Inhibition of Tobacco mosaic virus (TMV) infection in Nicotiana glutinosa at 200 ug/ml after 3 to 4 days by half-leaf method. Format: functional. In outline:
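Curative half-leaf test on N. glutinosa. Leaves were mechanically inoculated with purified TMV U1 (30 μg/mL). After 2 h, compound (DMSO stock in water) was applied to the left half and DMSO to the right half. Lesions were counted after 3–4 days. Values are mean ± SD, n = 3.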

The subject of test [2] is Tobacco mosaic virus. The test is described as follows: Inhibition of Tobacco mosaic virus (TMV) infection in Nicotiana glutinosa assessed as infection inhibition rate at 30 ug/ml after 3 to 4 days by half-leaf method. Format: functional. In outline:
(§1)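 Half-leaf protective assay on Nicotiana glutinosa local-lesion host at the 4–5 leaf stage. TMV U1, purified and diluted to 30 μg/mL in 0.01 M PBS, was mixed with compound solution (DMSO stock diluted in water) for 30 min. The mix was rubbed onto the left leaf half, with virus plus DMSO on the right half. Local lesions were counted 3–4 days later; three repetitions.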

For test [3], the system named is Tobacco mosaic virus. Kind of test: Inhibition of Tobacco mosaic virus (TMV) infection in Nicotiana tabacum cv. K326 at 30 ug/ml by DAS-ELISA method. The format is functional. An outline of the steps:
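Leaf-disk test in N. tabacum cv. K326. Leaves were inoculated with TMV (30 μg/mL), and 1 cm disks were cut after 72 h. Disks were floated on compound, DMSO (negative) or mock solutions at 28 °C for 48 h. Virus in disks was measured by DAS-ELISA at OD405 against a TMV standard curve (0.23–3.75 μg/mL). Inhibition = (1 − treated/negative-control TMV) × 100%.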

For test [4], the system named is Tobacco mosaic virus. The test is described as follows: Inhibition of Tobacco mosaic virus (TMV) infection in Nicotiana glutinosa after 3 to 4 days by half-leaf method. Format: functional, organism-based. In outline:
as §1

In test [5] the test system is Tobacco mosaic virus. Kind of test: Inhibition of Tobacco mosaic virus (TMV) infection in Nicotiana glutinosa assessed as infection inhibition rate at 5 ug/ml after 3 to 4 days by half-leaf method. The format is functional. An outline of the steps: as §1
The subject of test [6] is Tobacco mosaic virus. The test is described as follows: Inhibition of Tobacco mosaic virus (TMV) infection in Nicotiana glutinosa assessed as infection inhibition rate at 20 ug/ml after 3 to 4 days by half-leaf method. Format: functional. An outline of the steps:
as §1

In test [7] the test system is Tobacco mosaic virus. Kind of test: Inhibition of Tobacco mosaic virus (TMV) infection in Nicotiana glutinosa assessed as infection inhibition rate at 15 ug/ml after 3 to 4 days by half-leaf method. Format: functional. In outline:
as §1

The test system of test [8] is Tobacco mosaic virus. The test is described as follows: Inhibition of Tobacco mosaic virus (TMV) infection in Nicotiana glutinosa assessed as infection inhibition rate at 10 ug/ml after 3 to 4 days by half-leaf method. Format: functional. An outline of the steps: as §1
For test [9], the system named is Tobacco mosaic virus. Kind of test: Inhibition of Tobacco mosaic virus (TMV) infection in Nicotiana glutinosa assessed as infection inhibition rate at 25 ug/ml after 3 to 4 days by half-leaf method. Format: functional. An outline of the steps: as §1

≈ marks a conversion by molar mass, not a printed value.

Take `CC(=O)O[C@H]1C[C@@H](OC(C)=O)[C@@]2(C)CO[C@H]3[C@@H](O)[C@@]4(C)C5=CC[C@@H](c6ccoc6)[C@]5(C)CC[C@@H]4[C@]1(C)[C@@H]32` [DIACETYLVILASININ]: in the test on Tobacco mosaic virus [1], the inhibition at 200 µg/mL turned out to be 17.2%. The inhibition at 30 µg/mL in the test on Tobacco mosaic virus [2] came out at 14.6%.
`C=C1[C@@H]([C@@]2(C)C=CC(=O)O[C@](C)(COC(C)=O)[C@@H]2CC(=O)OC)[C@@H](OC=O)[C@H](OC(=O)[C@H](O)[C@H](C)CC)[C@@]2(C)[C@@H](c3ccoc3)C[C@H]3O[C@]132` [MOMBASOL] yielded an inhibition at 200 µg/mL with Tobacco mosaic virus [1] of 27.7%. The inhibition at 30 µg/mL came out at 25.9% in the test on Tobacco mosaic virus [2] and 39.3% in the test on Tobacco mosaic virus [3].
Take `CCC(C)C(O)C(=O)O[C@H]1C[C@H]2[C@](C)(C3=CC[C@@H](c4ccoc4)[C@@]31C)[C@H](OC(C)=O)C[C@H]1C(C)(C)OC(=O)C[C@H](OC(C)=O)[C@@]12C` (stereo partly specified) [MUNRONOID K]: the IC50 in the test with Tobacco mosaic virus [4] was determined as 28.3 µg/mL (≈ 44 µM). Besides, the inhibition at 200 µg/mL with Tobacco mosaic virus [1] was 55.6%. Also, the inhibition at 5 µg/mL in the test with Tobacco mosaic virus [5] came to 6.5%. In addition, the inhibition at 20 µg/mL with Tobacco mosaic virus [6] worked out at 38.7%. Also, the inhibition at 15 µg/mL in the test on Tobacco mosaic virus [7] came out at 28.6%. In addition, the values for the inhibition at 30 µg/mL in the test with Tobacco mosaic virus [2] and with Tobacco mosaic virus [3] were 51.9% and 67.2%, respectively. In addition, the inhibition at 10 µg/mL in the test with Tobacco mosaic virus [8] is 18.7%. Moreover, the inhibition at 25 µg/mL in the test on Tobacco mosaic virus [9] was 45.7%.
Take `CC(=O)O[C@H]1C[C@H]2[C@](C)(C3=CC[C@@H](c4ccoc4)[C@@]31C)[C@H](OC(C)=O)C[C@H]1C(C)(C)OC(=O)C[C@H](OC(C)=O)[C@@]12C` [MUNRONOID L]: 34.6 µg/mL (≈ 60.6 µM) corresponded to half-maximal inhibition in the test on Tobacco mosaic virus [4] (IC50). The molecule also yielded an inhibition at 200 µg/mL in the test on Tobacco mosaic virus [1] of 34.6%. Further, the inhibition at 5 µg/mL in the test with Tobacco mosaic virus [5] was 4.4%. Further, in the test with Tobacco mosaic virus [6], the inhibition at 20 µg/mL was 35.8%. In addition, in the test with Tobacco mosaic virus [7], the inhibition at 15 µg/mL came out at 25.7%. Besides, the inhibition at 30 µg/mL with Tobacco mosaic virus [2] was found to be 47.7%; in the test with Tobacco mosaic virus [3] it was 54.4%. In the test with Tobacco mosaic virus [8], the inhibition at 10 µg/mL is 15.3%. The inhibition at 25 µg/mL with Tobacco mosaic virus [9] stood at 43.9%.
With `CC(=O)O[C@H]1C[C@H]2[C@](C)(C3=CC[C@@H](c4ccoc4)[C@@]31C)[C@H](OC(=O)C=C(C)C)C[C@H]1C(C)(C)OC(=O)C[C@H](OC(C)=O)[C@@]12C` [MUNRONOID M], in the test with Tobacco mosaic virus [4], the IC50 is 37 µg/mL (≈ 60.6 µM). This molecule had an inhibition at 200 µg/mL in the test with Tobacco mosaic virus [1] of 29.3%. The inhibition at 20 µg/mL in the test with Tobacco mosaic virus [6] came out at 33.5%. The inhibition at 15 µg/mL with Tobacco mosaic virus [7] worked out at 22.6%. The inhibition at 30 µg/mL in the test on Tobacco mosaic virus [2] came out at 45.4%; with Tobacco mosaic virus [3], 45.7%. Also, the inhibition at 10 µg/mL with Tobacco mosaic virus [8] worked out at 11.5%. Besides, the inhibition at 25 µg/mL in the test with Tobacco mosaic virus [9] was found to be 42.9%.
`C/C=C(\C)C(=O)O[C@H]1C[C@@H](OC(C)=O)[C@@]2(C)CO[C@H]3[C@@H](O)[C@@]4(C)C5=C[C@@H](O)[C@@H](c6ccoc6)[C@]5(C)[C@@H](OC)C[C@@H]4[C@]1(C)[C@@H]32` [MUNRONOID N]: in the test with Tobacco mosaic virus [4], the IC50 came to 27.9 µg/mL (≈ 46.6 µM). This molecule also registered an inhibition at 200 µg/mL with Tobacco mosaic virus [1] of 24.5%. Besides, the inhibition at 5 µg/mL with Tobacco mosaic virus [5] stood at 8.3%. In addition, in the test with Tobacco mosaic virus [6], the inhibition at 20 µg/mL amounted to 37.9%. The inhibition at 15 µg/mL in the test with Tobacco mosaic virus [7] was determined as 26.4%. The figures for the inhibition at 30 µg/mL in the test with Tobacco mosaic virus [2] and in the test on Tobacco mosaic virus [3] were 52% and 30.2%, respectively. In the test on Tobacco mosaic virus [8], the inhibition at 10 µg/mL came out at 16.5%. The inhibition at 25 µg/mL in the test on Tobacco mosaic virus [9] was determined as 44.6%.
In the case of `C=C1[C@@H]([C@@]2(C)C=CC(=O)OC(C)(C)[C@@H]2CC(=O)OC)[C@@H](OC(C)=O)[C@H](OC(C)=O)[C@@]2(C)[C@H](C3=CC(=O)OC3)C[C@H]3O[C@]132` [MUNRONOID O], in the test with Tobacco mosaic virus [4], it took 22.2 µg/mL (≈ 37.8 µM) to reach half-maximal inhibition (IC50). The molecule also had an inhibition at 200 µg/mL in the test with Tobacco mosaic virus [1] of 50.2%. The inhibition at 5 µg/mL in the test with Tobacco mosaic virus [5] was found to be 11.2%. Moreover, the inhibition at 20 µg/mL with Tobacco mosaic virus [6] is 42.8%. In addition, the inhibition at 15 µg/mL in the test with Tobacco mosaic virus [7] came out at 33.4%. Also, the inhibition at 30 µg/mL in the test with Tobacco mosaic virus [2] and in the test with Tobacco mosaic virus [3] was 64.2% throughout. The inhibition at 10 µg/mL in the test on Tobacco mosaic virus [8] was 24.6%. Moreover, in the test on Tobacco mosaic virus [9], the inhibition at 25 µg/mL was 51.4%.
The molecule `CNCC(=O)N[C@@H](CO)C(=O)N[C@H]1[C@H](O)[C@@H](O)[C@H](n2ccc(N)nc2=O)O[C@@H]1C(N)=O` [NINGNANMYCIN] displayed a concentration for half-maximal inhibition (IC50) in the test with Tobacco mosaic virus [4] of 52.1 µg/mL (≈ 117 µM). Besides, the inhibition at 200 µg/mL with Tobacco mosaic virus [1] came to 42.1%. Moreover, the inhibition at 20 µg/mL with Tobacco mosaic virus [6] came out at 32.1%. In the test on Tobacco mosaic virus [7], the inhibition at 15 µg/mL was found to be 30.3%. Also, the inhibition at 30 µg/mL in the test on Tobacco mosaic virus [2] was 42.6%; with Tobacco mosaic virus [3] it was 56.5%. Further, in the test with Tobacco mosaic virus [8], the inhibition at 10 µg/mL was 25%. For the same molecule, the inhibition at 25 µg/mL in the test with Tobacco mosaic virus [9] was found to be 38.3%.
As to `C=C1[C@@H]([C@@]2(C)C=CC(=O)OC(C)(C)[C@@H]2CC(=O)OC)[C@@H](OC(C)=O)[C@H](OC(C)=O)[C@@]2(C)[C@@H](c3ccoc3)C[C@H]3O[C@]132` [NYMANIA], in the test on Tobacco mosaic virus [4], half-maximal inhibition (IC50) required 22.3 µg/mL (≈ 39.1 µM). The molecule further yielded an inhibition at 200 µg/mL in the test on Tobacco mosaic virus [1] of 39.2%. In addition, the inhibition at 5 µg/mL with Tobacco mosaic virus [5] stood at 8.3%. Also, the inhibition at 20 µg/mL with Tobacco mosaic virus [6] came to 40.2%. In addition, in the test on Tobacco mosaic virus [7], the inhibition at 15 µg/mL is 29.8%. Also, the inhibition at 30 µg/mL was found to be 58% with Tobacco mosaic virus [2] and 55.4% in the test with Tobacco mosaic virus [3]. For the same molecule, the inhibition at 10 µg/mL with Tobacco mosaic virus [8] amounted to 19.6%. For the same molecule, in the test with Tobacco mosaic virus [9], the inhibition at 25 µg/mL worked out at 49.8%.
